In ChEMBL document CHEMBL4330084, “Development of posaconazole-based analogues as hedgehog signaling pathway inhibitors” (Eur J Med Chem, 2019):
≈ marks a conversion by molar mass, not a printed value.

How the values were obtained:
hERG (KCNH2) = hERG (KCNH2) (Homo sapiens, UniProt Q12809); assay: Inhibition of human ERG expressed in CHO cells at 25 uM by electrophysiology assay relative to control; format: cell-based; conditions: CHO cells expressing human ERG
[1] = Kinetic solubility of compound in pH 7.4 PBS by LC-MS/MS analysis; format: physicochemical; conditions: for solubility kinetic: PBS, read-out: Kinetic_solubility
Method in brief: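 Kinetic solubility in PBS, pH 7.4; run by a CRO (Pharmaron or Cyprotex) under its standard protocol.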

Cytochrome P450 3A4 = Cytochrome P450 3A4 (Homo sapiens, UniProt P08684); assay: Inhibition of CYP3A4 in human liver microsomes by LC-MS/MS analysis
Chain of Cytochrome P450 3A4 (P08684 whole entry): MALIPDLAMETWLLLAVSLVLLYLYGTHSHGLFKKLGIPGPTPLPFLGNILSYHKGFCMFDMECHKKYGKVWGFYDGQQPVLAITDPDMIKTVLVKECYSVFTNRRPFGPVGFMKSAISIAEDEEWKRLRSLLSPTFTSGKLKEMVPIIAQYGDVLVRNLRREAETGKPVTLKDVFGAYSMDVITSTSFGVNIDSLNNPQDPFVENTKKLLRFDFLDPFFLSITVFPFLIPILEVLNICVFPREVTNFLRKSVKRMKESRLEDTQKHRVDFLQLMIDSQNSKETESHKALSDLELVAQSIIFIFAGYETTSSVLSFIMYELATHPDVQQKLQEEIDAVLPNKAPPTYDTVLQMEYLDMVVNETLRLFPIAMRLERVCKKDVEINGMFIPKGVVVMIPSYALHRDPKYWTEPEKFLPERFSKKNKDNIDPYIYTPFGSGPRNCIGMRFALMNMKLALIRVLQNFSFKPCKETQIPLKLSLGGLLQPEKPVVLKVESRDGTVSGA

[2] = human, microsomes, 1 µM
[3] = Inhibition of hedgehog signaling pathway in mouse ASZ cells assessed as decrease in Gli1 mRNA expression after 48 hrs by qRT-PCR analysis; format: cell-based
Method in brief: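 Murine BCC line ASZ (Ptch+/-), 80% confluent, seeded at 10,000 cells/well in 154CF medium (2% FBS), 24 h, then serum-free medium 24 h (37°C, 5% CO2). Treated 48 h with compound at 10–0.001 μM or DMSO vehicle. Gli1 mRNA measured by qRT-PCR against actin B internal control; concentrations lowering actin B were excluded. IC50 as mean ± SEM, repeat experiments in triplicate.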

[4] = Half life in human liver microsomes at 1 uM by LC-MS/MS analysis
Mus musculus [5] = species on record: Mus musculus; assay: Potency index, ratio of IC50 for PSZ to IC50 for test compound for inhibition of hedgehog signaling pathway in mouse ASZ cells assessed as decrease in Gli1 mRNA expression after 48 hrs by qRT-PCR analysis; format: cell-based
Mus musculus [6] = species on record: Mus musculus; assay: Inhibition of hedgehog signaling pathway in hedgehog-dependent mouse Ptch-CKO cells assessed as inhibition of cell growth

Chain of hERG (KCNH2) (Q12809 whole entry): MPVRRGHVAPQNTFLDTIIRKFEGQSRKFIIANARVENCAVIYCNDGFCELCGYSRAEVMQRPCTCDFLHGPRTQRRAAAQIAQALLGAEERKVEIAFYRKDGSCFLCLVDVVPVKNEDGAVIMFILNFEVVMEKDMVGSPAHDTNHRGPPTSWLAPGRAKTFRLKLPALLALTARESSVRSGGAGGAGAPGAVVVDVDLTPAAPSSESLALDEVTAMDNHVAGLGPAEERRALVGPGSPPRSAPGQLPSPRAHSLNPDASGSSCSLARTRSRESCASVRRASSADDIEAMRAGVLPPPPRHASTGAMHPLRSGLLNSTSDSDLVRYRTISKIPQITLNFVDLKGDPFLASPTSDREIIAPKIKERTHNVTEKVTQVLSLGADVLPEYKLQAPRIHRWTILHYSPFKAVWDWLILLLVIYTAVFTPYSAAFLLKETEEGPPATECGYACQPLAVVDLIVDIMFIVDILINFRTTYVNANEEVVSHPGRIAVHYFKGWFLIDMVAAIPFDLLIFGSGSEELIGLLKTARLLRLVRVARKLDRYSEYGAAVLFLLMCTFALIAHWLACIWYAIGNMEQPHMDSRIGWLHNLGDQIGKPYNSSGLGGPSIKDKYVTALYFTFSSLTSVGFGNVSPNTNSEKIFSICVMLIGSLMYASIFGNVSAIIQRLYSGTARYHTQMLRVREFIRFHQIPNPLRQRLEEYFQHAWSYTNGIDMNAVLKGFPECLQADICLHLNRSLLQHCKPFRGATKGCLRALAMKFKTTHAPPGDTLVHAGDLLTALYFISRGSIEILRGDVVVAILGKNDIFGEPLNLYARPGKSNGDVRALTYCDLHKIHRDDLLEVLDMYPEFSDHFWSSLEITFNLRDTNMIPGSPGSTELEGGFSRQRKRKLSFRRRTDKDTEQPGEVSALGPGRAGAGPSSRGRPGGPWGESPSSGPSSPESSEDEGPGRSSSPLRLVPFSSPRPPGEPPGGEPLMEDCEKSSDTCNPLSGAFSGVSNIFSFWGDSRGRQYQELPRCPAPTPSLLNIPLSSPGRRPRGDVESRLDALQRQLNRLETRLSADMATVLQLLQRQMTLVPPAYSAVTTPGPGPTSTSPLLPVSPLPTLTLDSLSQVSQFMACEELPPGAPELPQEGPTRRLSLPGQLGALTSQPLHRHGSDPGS

Row | solubility kinetic [1] | IC50 [3] | t1/2 [4] | SMILES | further results
1 | 3.13 µM (≈ 1.96 µg/mL) | 24 nM | 1.92 h | CC(=O)c1cccc(C(=O)Nc2ccc(N3CCN(c4ccc(OC[C@@H]5CO[C@@](C)(c6ccc(F)cc6F)C5)cc4)CC3)cc2)c1 | inhibition at 25 µM (hERG (KCNH2)): 4.2%; IC50 (Cytochrome P450 3A4): > 20000 nM; CLH [2]: 20 µL/min/mg
2 | 3.13 µM (≈ 1.88 µg/mL) | 190 nM | > 3 h | C[C@]1(c2ccc(F)cc2F)C[C@H](COc2ccc(N3CCN(c4ccc(NC(=O)c5cccc(O)c5)cc4)CC3)cc2)CO1 | CLH [2]: 2.23 µL/min/mg
3 |  | 190 nM | 1.03 h | CC[C@@H](C)n1ncn(-c2ccc(N3CCN(c4ccc(OC[C@@H]5CO[C@@](C)(c6ccc(F)cc6F)C5)cc4)CC3)cc2)c1=O | Ratio IC50 (Mus musculus [5]): 2.5; GI50 (Mus musculus [6]): 610 nM; IC50 (Cytochrome P450 3A4): > 20000 nM; CLH [2]: 37.4 µL/min/mg
4 |  | 740 nM |  | C[C@]1(c2ccc(F)cc2F)C[C@H](COc2ccc(N3CCN(c4ccc([N+](=O)[O-])cc4)CC3)cc2)CO1 | 
5 | 1.56 µM (≈ 0.912 µg/mL) | > 10000 nM |  | C[C@]1(c2ccc(F)cc2F)C[C@H](COc2ccc(N3CCN(c4ccc(NC(=O)c5cccnc5)cc4)CC3)cc2)CO1 | 
6 |  | 150 nM |  | C[C@]1(c2ccc(F)cc2F)C[C@H](COc2ccc(N3CCN(c4ccc(-n5cnn(CC(=O)O)c5=O)cc4)CC3)cc2)CO1 | 
7 |  | 220 nM |  | C[C@]1(c2ccc(F)cc2F)C[C@H](COc2ccc(N3CCN(c4ccc(NC(=O)NN)cc4)CC3)cc2)CO1 | 
8 |  | > 10000 nM |  | C[C@]1(c2ccc(F)cc2F)C[C@H](COc2ccc(N3CCN(c4ccc(NC(=O)Oc5ccccc5)cc4)CC3)cc2)CO1 | 
9 | 0.781 µM (≈ 0.511 µg/mL) | 12 nM |  | CC1(c2ccc(Cl)cc2Cl)OCC(COc2ccc(N3CCN(c4ccc(-n5cnn(CCC(=O)O)c5=O)cc4)CC3)cc2)O1 (centres undefined) | inhibition at 25 µM (hERG (KCNH2)): 3.6%; IC50 (Cytochrome P450 3A4): > 20000 nM
10 | 1.56 µM (≈ 0.945 µg/mL) | 20 nM |  | C[C@]1(c2ccc(F)cc2F)C[C@H](COc2ccc(N3CCN(c4ccc(-n5cnn(CCCO)c5=O)cc4)CC3)cc2)CO1 | 
11 |  | 330 nM |  | C[C@]1(c2ccc(F)cc2F)C[C@H](COc2ccc(N3CCN(c4ccc(N)cc4)CC3)cc2)CO1 | 
12 |  | 32 nM |  | C[C@]1(c2ccc(F)cc2F)C[C@H](COc2ccc(N3CCN(c4ccc(-n5cnn(CCC(=O)O)c5=O)cc4)CC3)cc2)CO1 | 
13 |  | 190 nM |  | C[C@]1(c2ccc(F)cc2F)C[C@H](COc2ccc(N3CCN(c4ccc(-n5cn[nH]c5=O)cc4)CC3)cc2)CO1 | 
14 | 0.8 µM (≈ 0.565 µg/mL) |  | 0.45 h | CCC(C)n1ncn(-c2ccc(N3CCN(c4ccc(OCC5COC(Cn6cncn6)(c6ccc(Cl)cc6Cl)O5)cc4)CC3)cc2)c1=O (centres undefined) [ITRACONAZOLE] | inhibition at 25 µM (hERG (KCNH2)): < 1%

Row | SMILES | solubility kinetic [1] | IC50 [3] | t1/2 [4] | further results
15 | CC[C@@H]([C@H](C)O)n1ncn(-c2ccc(N3CCN(c4ccc(OC[C@@H]5CO[C@@](Cn6cncn6)(c6ccc(F)cc6F)C5)cc4)CC3)cc2)c1=O [POSACONAZOLE] |  | 500 nM | 1.8 h | inhibition at 25 µM (hERG (KCNH2)): 14.7%; Kinetic_solubility ([1]; buffer): 0.781 µM; CLH [2]: 21.5 µL/min/mg
